Values after ≈ are worked out from the molar mass of the structure shown.
Experiments:
HT-29 = experiment: Cytotoxicity against human HT29 cells by MTT assay; format: functional; details: read-out: ED50 (the source's name)
How it was run: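 HT-29 human colon adenocarcinoma cells; viability read by MTT assay, following a previously described procedure.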

P388 = experiment: Cytotoxicity against mouse P388 cells by MTT assay; format: functional; details: read-out: ED50 (the source's name)
How it was run: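 P-388 mouse lymphocytic leukemia cells; viability read by MTT assay, following a previously described procedure.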

SMILES | EC50 (HT-29) [µg/mL] | EC50 (P388) [µg/mL]
C=C(CC[C@@H](C)[C@H]1CC[C@H]2[C@@H]3C=CC4=C[C@@H]5OC[C@@]4(C[C@@H]5O)[C@H]3CC[C@]12C)C(C)C | > 10 | > 10
C[C@H]1CCC[C@@]2(C)C[C@H]3OO[C@@]12C=C3C(C)(C)O | > 10 | > 10
C[C@H]1CCC[C@@]2(C)C[C@H]3OO[C@@]12C=C3C(C)(C)OO | 0.4 (≈ 1.49 µM) | 0.2 (≈ 0.745 µM)
C=C(CC[C@@H](C)[C@H]1CC[C@H]2[C@@H]3C=CC4=CC=CC[C@]4(CO)[C@H]3CC[C@]12C)C(C)C | > 10 | > 10
C[C@@H]1CC[C@@H](C(C)(C)O)C[C@]2(C)C1=C[C@H]1O[C@H]12 (relative stereo) | > 10 | > 10
C=C(CC[C@@H](C)[C@H]1CC[C@H]2[C@@H]3C[C@H]4OC[C@@]5(CC[C@H](O)C[C@]45O)[C@H]3CC[C@]12C)C(C)C | > 10 | > 10
C=C(C)[C@@]1(O)CC[C@]2(C)[C@H]3CC[C@@H](C)[C@H]3[C@@H]21 | > 10 | > 10
C=C(C)[C@@]1(OO)CC[C@]2(C)[C@H]3CC[C@@H](C)[C@H]3[C@@H]21 | 0.5 (≈ 2.12 µM) | 0.3 (≈ 1.27 µM)
C=C(C)[C@H]1[C@@H]2[C@H](C)CC[C@@H]2[C@@]2(C)CC[C@@H]12 | 3.2 (≈ 15.7 µM) | 2.8 (≈ 13.7 µM)
